# Measured values: ChEMBL document CHEMBL1955811, “Inhibition of colony-stimulating-factor-1 signaling in vivo with the orally bioavailable cFMS kinase inhibitor GW2580” (Proc Natl Acad Sci U S A, 2005)
# Activity calls are given as the source filed them. The calls are words filed in the database; no cut-off is given here.
# Tests used:
# [1] = test system: Osteoclast; experiment: Inhibition of human osteoclast degradation of bone assessed as reduction in 23C6(+) cells with more than 3 nuclei per cm2 of bone at 1 uM after 3 days by immunocytochemistry (reference value: 854 +/- 122 cells/cm2 of bone); type: functional
# [2] = test system: Osteoclast; experiment: Inhibition of human osteoclast degradation of bone assessed as reduction in 23C6(+) cells with more than 3 nuclei per cm2 of bone at 3 uM after 3 days by immunocytochemistry (reference value: 854 +/- 122 cells/cm2 of bone); type: functional
# [3] = test system: Osteoclast; experiment: Inhibition of human osteoclast attachment to plastic surface assessed cells per cm2 of plastic at 1 uM after 3 days by immunocytochemistry (reference value: 9723 +/- 1380 cells/cm2 of plastic); type: functional
# Summary of the method: (§1)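 Human PBMCs from a healthy volunteer (5 × 10^5 cells in MEM/10% FCS) were seeded on plastic coverslips with RANKL and CSF-1 (30 ng/ml each) for 10 days, with medium changed every 3 days. Compound was added on day 10 (0.1% DMSO final). On day 13, total cells on the coverslips were counted by immunocytochemistry. Data are mean ± SEM.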
# [4] = test system: PBMC; experiment: Effect on LPS-induced IL-6 production in human PBMC at 0.03906 to 20 uM preincubated for 30 mins before LPS stimulation measured after 20 hrs by ELISA; type: functional, cell-based
# [5] = test system: Mus musculus; experiment: Inhibition of LPS-stimulated TNF production in CSF-1 primed mouse at 40 mg/kg, po administered 0.5 hr before LPS challenge post CSF-1 priming measured […] after LPS challenge; type: functional
# [6] = test system: Mus musculus; experiment: Inhibition of thioglycolate-induced macrophage influx into peritoneal cavity in mouse at 20 mg/kg, po BID starting 1 hr before thioglycolate challenge for 4 days; type: functional
# Summary of the method: (§2)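 Female C3H/HEN mice (22-26 g) were dosed orally with compound suspended in 0.5% hydroxypropylmethylcellulose/0.1% Tween 80 (0.2 ml per mouse). Thioglycolate (1.5 ml) was injected i.p. on day 0. On day 4, the peritoneum was lavaged with 5 ml cold PBS containing 40 units/ml heparin, and cells were counted by hemocytometer in 0.1% crystal violet. Data are mean ± SEM; Dunnett's test.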
# [7] = test system: Mus musculus; experiment: Inhibition of LPS-stimulated TNF production in CSF-1 primed mouse at 20 to 80 mg/kg, po administered 4.5 hr before LPS challenge and CSF-1 priming measured […] after LPS challenge; type: functional, organism-based
# [8] = test system: Mus musculus; experiment: Increase in LPS-stimulated IL-6 production in mouse at 40 mg/kg, po administered 4.5 hr before LPS challenge measured […] after LPS challenge
# [9] = Protein binding in cell-culture media with 10% fetal calf serum at 3 uM; type: ADME, cell-free, Bos taurus; settings: cattle, read-out: PB (converted)
# Summary of the method: (§3)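 Compound at 3 μM was added to triplicate samples and incubated 1 h at 37°C. Samples were centrifuged through a 30,000-MW filter (1,500 × g, 15 min, 4°C). Percent bound was calculated from compound concentrations in the filtrate and retentate.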
# [10] = test system: Mus musculus; experiment: Inhibition of LPS-stimulated TNF production in mouse at 40 mg/kg, po administered 0.5 hr before LPS challenge measured […] after LPS challenge; type: functional
# [11] = test system: Monocyte; experiment: Inhibition of CSF-1-stimulated growth of freshly isolated human monocytes at 1 uM preincubated for 30 mins before inducer addition measured after 5 days by WST-1 method; type: functional; settings: read-out: GI
# [12] = Cmax in mouse at 80 mg/kg, po; type: ADME, organism-based; design: dose 80 mg/kg, route oral; settings: in vivo
# Summary of the method: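 Female mice given single oral doses (20 or 80 mg/kg) in 0.5% HPMC/0.1% Tween 80. Three mice killed with CO2 per time point; plasma extracted with isopropyl alcohol/acetonitrile, then vortexed, sonicated and centrifuged. Quantified by LC/MS (APCI positive mode, multiple-reaction monitoring) against a standard curve prepared in plasma.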
# [13] = test system: Osteoclast; experiment: Inhibition of human osteoclast attachment to plastic surface assessed cells per cm2 of plastic at 3 uM after 3 days by immunocytochemistry (reference value: 9723 +/- 1380 cells/cm2 of plastic); type: functional; summary of the method: as §1
# [14] = test system: PBMC; experiment: Effect on LPS-induced TNF production in human PBMC at 0.03906 to 20 uM preincubated for 30 mins before LPS stimulation measured after 20 hrs by ELISA; type: functional, cell-based
# [15] = test system: A549; experiment: Growth inhibition of serum-stimulated human A549 cells after 3 days by spectrophotometry; type: functional, cell-based; settings: A549, 72 h
# Summary of the method: (§4)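 Cells cultured so that added serum or growth factor gave linear growth. Compound tested as a 10- to 12-point dose-response with a top concentration of 20 μM.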
# [16] = test system: Osteoclast; experiment: Inhibition of human osteoclast degradation of bone assessed as reduction in actin ring formation per cm2 of bone at 3 uM after 3 days by immunocytochemistry (reference value: 1546 +/- 232 /cm2 of bone); type: functional
# [17] = test system: Monocyte; experiment: Effect on LPS-induced IL-6 production in human monocytes at 0.03906 to 20 uM preincubated for 30 mins before LPS stimulation measured after 20 hrs by ELISA; type: functional, cell-based
# [18] = test system: Mus musculus; experiment: Inhibition of thioglycolate-induced macrophage influx into peritoneal cavity in mouse at 20 mg/kg, po BID administered 7 days before and 4 days after thioglycolate challenge; type: functional; summary of the method: as §2
# [19] = Growth inhibition of serum-stimulated human MDA231 cells after 3 days by spectrophotometry; type: functional, cell-based; settings: MDA-MB-231, 72 h; summary of the method: as §4
# [20] = Protein binding in cell-culture media with mouse plasma at 3 uM; type: ADME, cell-free; settings: read-out: PB (converted); summary of the method: as §3
# [21] = test system: Mus musculus; experiment: Inhibition of LPS-stimulated TNF production in mouse at 20 to 80 mg/kg, po administered 4.5 hr before LPS challenge and measured […] after LPS challenge; type: functional, organism-based
# [22] = test system: Mus musculus; experiment: Inhibition of LPS-stimulated IL-6 production in mouse at 40 mg/kg, po administered 4.5 hr before LPS challenge measured […] after LPS challenge; type: functional
# [23] = test system: Peritoneal macrophage cell; experiment: Effect on LPS-induced IL-6 production in mouse intraperitoneal macrophages pretreated with CSF-1 at 0.03906 to 20 uM compound incubated for 30 mins before LPS stimulation measured after 20 hrs by ELISA; type: functional, cell-based
# [24] = test system: Macrophage; experiment: Effect on LPS-induced TNF production in CSF-1-stimulated human macrophages at 0.03906 to 20 uM preincubated for 30 mins before LPS stimulation measured after 20 hrs by ELISA; type: functional, cell-based
# [25] = target: Protein kinase C beta type (Homo sapiens, UniProt P05771); experiment: Inhibition of human PKCb1 catalytic domain after by scintillation counting
# Sequence of Protein kinase C beta type (P05771 whole entry, the tested form may be a part): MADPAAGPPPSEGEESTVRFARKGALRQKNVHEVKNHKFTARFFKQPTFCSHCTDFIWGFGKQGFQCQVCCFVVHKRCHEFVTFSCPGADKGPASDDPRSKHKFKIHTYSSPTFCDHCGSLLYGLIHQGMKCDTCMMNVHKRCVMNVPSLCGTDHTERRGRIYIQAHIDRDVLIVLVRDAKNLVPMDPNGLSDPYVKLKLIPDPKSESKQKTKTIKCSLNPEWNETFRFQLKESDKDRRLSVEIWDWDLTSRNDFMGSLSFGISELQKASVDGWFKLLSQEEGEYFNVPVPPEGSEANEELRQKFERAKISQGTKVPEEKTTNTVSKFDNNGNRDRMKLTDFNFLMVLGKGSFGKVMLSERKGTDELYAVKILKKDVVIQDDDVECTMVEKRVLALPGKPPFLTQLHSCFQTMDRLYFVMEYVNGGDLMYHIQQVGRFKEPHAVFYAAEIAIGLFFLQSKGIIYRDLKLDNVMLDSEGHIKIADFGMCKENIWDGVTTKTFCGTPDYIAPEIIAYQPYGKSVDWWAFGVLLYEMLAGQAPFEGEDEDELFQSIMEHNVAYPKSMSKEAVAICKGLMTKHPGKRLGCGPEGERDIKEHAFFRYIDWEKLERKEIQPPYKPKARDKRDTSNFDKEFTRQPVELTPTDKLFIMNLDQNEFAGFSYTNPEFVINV
# Summary of the method: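 Catalytic domains of the human kinases were expressed, isolated and assayed with ATP and the appropriate substrate. Compound was tested as a 10- to 12-point dose-response up to a maximal 20 μM.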
smiles,measurement,setting,value
COc1ccc(COc2ccc(Cc3cnc(N)nc3N)cc2OC)cc1 [GW632580X],Activity,[1],244 /cm2
same,Activity,[2],120 /cm2
same,Activity,[3],2984 /cm2
same,Activity,[4],inactive
same,inhibition in vivo at 40 mg/kg,[5],63%
same,inhibition in vivo at 20 mg/kg,[6],17%
same,inhibition,[7],Active
same,Activity,[8],Active
same,fraction unbound at 3 µM,[9],0.76
same,inhibition in vivo at 40 mg/kg,[10],68%
same,inhibition of growth at 1 µM,[11],100%
same,Cmax,[12],5.6 µM
same,Activity,[13],3369 /cm2
same,Activity,[14],inactive
same,IC50,[15],> 30 µM
same,Activity,[16],148 /cm2
same,Activity,[17],inactive
same,inhibition in vivo at 20 mg/kg,[18],8%
same,IC50,[19],> 30 µM
same,fraction unbound at 3 µM,[20],0.07
same,inhibition,[21],Active
same,inhibition in vivo at 40 mg/kg,[22],-28%
same,Activity,[23],inactive
same,Activity,[24],inactive
same,IC50,[25],> 13 µM
